In ChEMBL document CHEMBL1782030, “Polyethylene glycol-based homologated ligands for nicotinic acetylcholine receptors” (Bioorg Med Chem, 2008):

Test: Displacement of [3H]epibatidine from nAChR in rat cerebral cortex
Assay type: tissue-based
Method in brief: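 Rat cerebral cortex membranes used as receptor source; competition binding against the radioligand [3H]epibatidine. Ki values given as mean ± SEM of three experiments, each run in triplicate.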

SMILES	Ki [µM]
CN1CCC[C@H]1COc1cncc(C#CCO)c1	0.0031
COC(=O)NCC[N+](C)(C)C	14
COCCOC(=O)NCC[N+](C)(C)C	54
COCCOCCOC(=O)NCC[N+](C)(C)C	32
COCCOCCOCCOC(=O)NCC[N+](C)(C)C	70
COCCOCCOCCOCCOC(=O)NCC[N+](C)(C)C	150
COCCOCCOCCOCCOCCOC(=O)NCC[N+](C)(C)C	190
COCCOCCOCCOCCOCCOCCOC(=O)NCC[N+](C)(C)C	30
COC(=O)N1CC[N+](C)(C)CC1	0.67
COCCOC(=O)N1CC[N+](C)(C)CC1	3
COCCOCCOC(=O)N1CC[N+](C)(C)CC1	8.2
COCCOCCOCCOC(=O)N1CC[N+](C)(C)CC1	48
COCCOCCOCCOCCOC(=O)N1CC[N+](C)(C)CC1	26
COCCOCCOCCOCCOCCOC(=O)N1CC[N+](C)(C)CC1	38
COCCOCCOCCOCCOCCOCCOC(=O)N1CC[N+](C)(C)CC1	19
COCC#Cc1cncc(OC[C@@H]2CCCN2C)c1	0.0047
COCCOCC#Cc1cncc(OC[C@@H]2CCCN2C)c1	0.015
COCCOCCOCC#Cc1cncc(OC[C@@H]2CCCN2C)c1	0.0075
COCCOCCOCCOCC#Cc1cncc(OC[C@@H]2CCCN2C)c1	0.015
COCCOCCOCCOCCOCC#Cc1cncc(OC[C@@H]2CCCN2C)c1	0.03
COCCOCCOCCOCCOCCOCC#Cc1cncc(OC[C@@H]2CCCN2C)c1	0.04
COCCOCCOCCOCCOCCOCCOCC#Cc1cncc(OC[C@@H]2CCCN2C)c1	0.063
CC(=O)N1CC[N+](C)(C)CC1 [ACETYLDIMETHYLPIPERAZINIUM IODIDE]	3.6
